Calls of active or inactive are those of the source. The calls are words filed in the database; no cut-off is given here.
Tests used:
[1] = target: T1, Macrophage metalloelastase (Homo sapiens, UniProt P39900); test: Inhibition of human recombinant MMP-12 using Mca-Pro-Leu-Gly-Leu-Dpa-Ala-Arg-NH2.AcOH as substrate at 10 uM preincubated for 30 mins prior to substrate addition measured for 30 mins by fluorescence assay relative to control
Summary of the method: (§1)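 Human recombinant MMP-2 (1.16 U) or MMP-12 (0.007 U) in 50 mM HEPES, 10 mM CaCl₂, 0.05% Brij-35, pH 7.5, preincubated with inhibitor 30 min at 37 °C; 4 µM OmniMMP peptide then added. Fluorescence rise (ex 320/em 400 nm) over 30 min, as percent of no-inhibitor wells. Triplicate assays, triplicate wells; mean ± SD.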
Target sequence in this assay (P39900 106-470 limits assumed): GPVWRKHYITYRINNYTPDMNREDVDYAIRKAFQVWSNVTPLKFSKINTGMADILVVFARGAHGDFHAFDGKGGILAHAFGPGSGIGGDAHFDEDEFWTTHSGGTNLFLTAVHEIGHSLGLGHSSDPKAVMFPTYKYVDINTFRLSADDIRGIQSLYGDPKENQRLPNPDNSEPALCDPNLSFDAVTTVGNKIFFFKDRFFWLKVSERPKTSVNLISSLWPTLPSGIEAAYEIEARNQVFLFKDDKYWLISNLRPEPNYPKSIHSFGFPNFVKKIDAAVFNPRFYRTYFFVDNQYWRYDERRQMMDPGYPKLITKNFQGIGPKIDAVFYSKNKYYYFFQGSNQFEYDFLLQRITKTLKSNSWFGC

Trypsin (Homo sapiens) = Trypsin (Homo sapiens) (UniProt P07477+P07478+P35030); test: Inhibition of TPCK-treated trypsin (unknown origin) at 10 uM preincubated for 10 mins prior to substrate addition measured for 30 mins by spectrophotometric analysis; type: protein assay
Summary of the method: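 Commercial colorimetric kit run per manufacturer; TPCK-treated trypsin (100 mU) in kit buffer, inhibitor at 10 µM; enzyme and inhibitor preincubated 10 min at room temperature before substrate addition.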

[2] = target: T2, Tyrosinase (Agaricus bisporus) (UniProt O42713); test: Inhibition of mushroom tyrosinase assessed as L-DOPA conversion to melanin at 10 uM preincubated for 10 mins prior to substrate addition measured after 10 mins by spectrophotometric analysis
T2 sequence (whole entry): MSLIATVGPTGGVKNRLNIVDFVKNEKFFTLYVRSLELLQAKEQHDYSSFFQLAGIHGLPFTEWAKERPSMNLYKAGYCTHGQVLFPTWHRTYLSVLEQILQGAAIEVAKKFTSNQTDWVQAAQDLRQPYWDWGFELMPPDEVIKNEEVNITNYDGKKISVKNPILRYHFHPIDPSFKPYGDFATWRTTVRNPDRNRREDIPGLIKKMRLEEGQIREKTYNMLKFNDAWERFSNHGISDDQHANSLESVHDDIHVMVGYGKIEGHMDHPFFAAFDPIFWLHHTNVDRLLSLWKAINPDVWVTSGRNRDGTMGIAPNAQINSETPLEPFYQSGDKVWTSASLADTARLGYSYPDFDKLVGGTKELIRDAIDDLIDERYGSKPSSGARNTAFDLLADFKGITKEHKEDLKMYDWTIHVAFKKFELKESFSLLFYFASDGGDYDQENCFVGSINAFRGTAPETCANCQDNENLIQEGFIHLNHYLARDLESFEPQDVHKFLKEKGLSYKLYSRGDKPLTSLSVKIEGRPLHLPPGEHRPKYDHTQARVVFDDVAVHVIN
Summary of the method: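 Mushroom tyrosinase (30 U) in 10 mM NaH₂PO₄ pH 6.8 with 10 µM inhibitor, 10 min at room temperature; background A475 taken, L-DOPA (0.5 mM) added, A475 read again after 10 min and background subtracted. No-inhibitor wells set as 100% activity. Triplicate assays, triplicate wells; mean ± SD.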

[3] = target: Histone deacetylase 2 (Homo sapiens) (UniProt Q92769); settings: at 10 µM;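 further: fluorescence readout of HDAC2 deacetylase activity, compound preincubated with HDAC2 5 min before substrate, signal read after 30 min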
Homo sapiens = species: Homo sapiens; test: Binding affinity to ferritin (unknown origin) assessed as removal of ferric ion at 1 mM measured for 1 hr by UV-vis spectrophotometric analysis
[4] = target: T3, 72 kDa type IV collagenase (Homo sapiens, UniProt P08253); test: Inhibition of human recombinant MMP-2 using Mca-Pro-Leu-Gly-Leu-Dpa-Ala-Arg-NH2.AcOH as substrate at 10 uM preincubated for 30 mins prior to substrate addition measured for 30 mins by fluorescence assay relative to control; summary of the method: as §1
Target sequence in this assay (P08253 110-660 limits assumed): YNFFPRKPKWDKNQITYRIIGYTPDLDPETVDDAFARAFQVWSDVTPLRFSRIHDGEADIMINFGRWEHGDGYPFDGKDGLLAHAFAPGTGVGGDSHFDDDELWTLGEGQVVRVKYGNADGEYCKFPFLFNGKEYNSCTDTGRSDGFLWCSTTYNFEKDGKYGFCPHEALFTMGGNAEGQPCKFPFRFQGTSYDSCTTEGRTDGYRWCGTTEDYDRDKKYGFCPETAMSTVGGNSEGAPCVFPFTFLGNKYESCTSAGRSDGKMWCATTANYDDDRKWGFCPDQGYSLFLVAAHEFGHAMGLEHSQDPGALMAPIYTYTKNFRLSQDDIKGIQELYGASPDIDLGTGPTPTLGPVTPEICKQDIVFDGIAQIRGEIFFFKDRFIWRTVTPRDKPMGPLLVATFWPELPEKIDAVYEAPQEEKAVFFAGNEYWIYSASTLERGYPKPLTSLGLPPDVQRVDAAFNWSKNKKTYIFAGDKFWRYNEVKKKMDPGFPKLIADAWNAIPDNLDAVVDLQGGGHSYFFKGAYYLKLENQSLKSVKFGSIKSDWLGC

[5] = target: Angiotensin-converting enzyme (Homo sapiens) (UniProt P12821); test: Inhibition of human recombinant ACE/CD143 somatic form using Mca-Pro-Leu-Gly-Leu-Dpa-Ala-Arg-NH2.AcOH as substrate at 10 uM preincubated for 10 mins prior to substrate addition measured for 30 mins by spectrophotometric analysis
Summary of the method: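 Human recombinant somatic ACE/CD143 (20 ng) in 50 mM MES pH 6.5 with inhibitor at 10 µM, preincubated 10 min at 37 °C; OmniMMP fluorogenic peptide (4 µM) then added. Fluorescence (ex 320/em 400 nm) read over 30 min. Data normalized to uninhibited enzyme; triplicate assays, each inhibitor in triplicate; mean ± SD.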

[6] = Inhibition of MMP (unknown origin); design: species or system Homo sapiens
[7] = target: Matrix metalloproteinase-9 (Homo sapiens, UniProt P14780); test: Inhibition of MMP-9 (unknown origin)
[8] = target: T3, 72 kDa type IV collagenase; test: Inhibition of human recombinant MMP-2 using Mca-Pro-Leu-Gly-Leu-Dpa-Ala-Arg-NH2.AcOH as substrate preincubated for 30 mins prior to substrate addition measured for 30 mins by fluorescence assay
Summary of the method: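 Human recombinant MMP-2 (1.16 U) in 50 mM HEPES, 10 mM CaCl₂, 0.05% Brij-35, pH 7.5, is preincubated with inhibitor at 37 °C for 30 min. 4 µM OmniMMP substrate then starts the reaction. Fluorescence (ex 320/em 400 nm) is followed for 30 min. Activity is the fluorescence increase relative to no-inhibitor wells, as a percentage. Three assays, each in triplicate; mean ± SD.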
Target sequence in this assay (P08253 whole entry): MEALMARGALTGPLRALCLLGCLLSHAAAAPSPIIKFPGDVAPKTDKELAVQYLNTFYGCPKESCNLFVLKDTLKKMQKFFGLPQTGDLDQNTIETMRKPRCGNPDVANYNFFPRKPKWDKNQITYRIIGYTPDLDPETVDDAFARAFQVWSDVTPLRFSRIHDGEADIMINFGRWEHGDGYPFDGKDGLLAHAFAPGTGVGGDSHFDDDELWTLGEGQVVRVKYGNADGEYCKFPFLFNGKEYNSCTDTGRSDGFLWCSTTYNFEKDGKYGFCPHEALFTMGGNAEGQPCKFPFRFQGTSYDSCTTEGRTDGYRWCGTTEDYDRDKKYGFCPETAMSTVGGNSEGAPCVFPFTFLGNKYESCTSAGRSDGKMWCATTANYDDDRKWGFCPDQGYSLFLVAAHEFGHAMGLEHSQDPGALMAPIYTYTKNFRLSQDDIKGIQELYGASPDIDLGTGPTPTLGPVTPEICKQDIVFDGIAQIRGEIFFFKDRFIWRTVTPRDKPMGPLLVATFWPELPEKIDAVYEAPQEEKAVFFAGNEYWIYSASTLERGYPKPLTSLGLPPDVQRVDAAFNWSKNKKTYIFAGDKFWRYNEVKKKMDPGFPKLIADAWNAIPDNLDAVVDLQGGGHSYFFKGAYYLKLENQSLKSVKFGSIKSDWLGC

[9] = target: T1, Macrophage metalloelastase; test: Inhibition of human recombinant MMP-12 using Mca-Pro-Leu-Gly-Leu-Dpa-Ala-Arg-NH2.AcOH as substrate preincubated for 30 mins prior to substrate addition measured for 30 mins by fluorescence assay
Summary of the method: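 Human recombinant MMP-12 (0.007 U) was preincubated with inhibitor at 37 °C for 30 min in 50 mM HEPES, 10 mM CaCl₂, 0.05% Brij-35, pH 7.5. OmniMMP substrate was then added, and fluorescence (ex 320/em 400 nm) was followed for 30 min. Activity is the fluorescence increase relative to no-inhibitor wells (set to 100%). Triplicate assays, each with triplicate inhibitor wells; mean ± SD.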
Target sequence in this assay (P39900 whole entry): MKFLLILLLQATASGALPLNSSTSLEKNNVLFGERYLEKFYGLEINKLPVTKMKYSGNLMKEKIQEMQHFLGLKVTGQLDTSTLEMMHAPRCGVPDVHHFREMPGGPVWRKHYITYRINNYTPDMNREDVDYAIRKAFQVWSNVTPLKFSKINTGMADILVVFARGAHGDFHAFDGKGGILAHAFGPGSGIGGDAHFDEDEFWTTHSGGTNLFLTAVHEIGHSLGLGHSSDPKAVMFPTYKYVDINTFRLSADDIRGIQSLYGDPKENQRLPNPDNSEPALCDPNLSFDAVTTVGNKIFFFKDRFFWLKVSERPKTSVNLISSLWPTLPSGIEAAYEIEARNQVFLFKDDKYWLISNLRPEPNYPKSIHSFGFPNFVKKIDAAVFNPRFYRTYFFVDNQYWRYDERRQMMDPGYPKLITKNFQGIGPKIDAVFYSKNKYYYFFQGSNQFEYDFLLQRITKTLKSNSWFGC

Sequence of Angiotensin-converting enzyme (Homo sapiens) (P12821 whole entry): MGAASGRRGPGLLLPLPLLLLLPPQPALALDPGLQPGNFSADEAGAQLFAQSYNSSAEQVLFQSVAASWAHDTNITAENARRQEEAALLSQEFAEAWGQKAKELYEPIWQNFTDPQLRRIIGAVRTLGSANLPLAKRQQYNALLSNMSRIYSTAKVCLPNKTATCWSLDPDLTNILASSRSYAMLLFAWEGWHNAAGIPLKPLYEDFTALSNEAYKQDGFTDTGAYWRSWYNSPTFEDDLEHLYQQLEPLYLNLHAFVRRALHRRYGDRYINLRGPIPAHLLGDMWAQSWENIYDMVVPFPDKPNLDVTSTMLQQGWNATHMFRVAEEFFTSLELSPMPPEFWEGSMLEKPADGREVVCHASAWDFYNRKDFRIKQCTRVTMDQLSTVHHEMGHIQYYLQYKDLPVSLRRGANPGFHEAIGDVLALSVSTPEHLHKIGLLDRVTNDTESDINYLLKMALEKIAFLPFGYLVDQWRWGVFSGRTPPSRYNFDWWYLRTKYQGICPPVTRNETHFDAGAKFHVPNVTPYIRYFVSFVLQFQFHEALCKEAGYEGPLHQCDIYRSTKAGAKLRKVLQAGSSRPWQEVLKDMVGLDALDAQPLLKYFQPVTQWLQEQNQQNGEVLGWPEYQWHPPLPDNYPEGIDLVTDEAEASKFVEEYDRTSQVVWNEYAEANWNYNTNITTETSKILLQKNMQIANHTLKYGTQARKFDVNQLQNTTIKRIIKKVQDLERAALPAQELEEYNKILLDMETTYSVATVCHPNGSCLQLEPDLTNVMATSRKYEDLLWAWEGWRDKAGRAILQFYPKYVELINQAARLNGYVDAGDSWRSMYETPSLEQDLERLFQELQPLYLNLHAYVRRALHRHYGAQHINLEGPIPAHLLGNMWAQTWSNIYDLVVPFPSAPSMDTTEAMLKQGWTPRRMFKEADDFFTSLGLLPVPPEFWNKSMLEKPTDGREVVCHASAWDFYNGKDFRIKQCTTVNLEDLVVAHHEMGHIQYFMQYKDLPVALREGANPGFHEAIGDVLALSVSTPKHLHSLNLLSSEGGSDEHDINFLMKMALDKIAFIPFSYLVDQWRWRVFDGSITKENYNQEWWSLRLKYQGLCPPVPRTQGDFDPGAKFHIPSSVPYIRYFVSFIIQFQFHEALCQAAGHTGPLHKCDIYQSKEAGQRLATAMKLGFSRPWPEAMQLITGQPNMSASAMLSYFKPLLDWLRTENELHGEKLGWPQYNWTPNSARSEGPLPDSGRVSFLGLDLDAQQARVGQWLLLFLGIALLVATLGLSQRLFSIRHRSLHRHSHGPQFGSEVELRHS
Sequence of Histone deacetylase 2 (Homo sapiens) (Q92769 whole entry): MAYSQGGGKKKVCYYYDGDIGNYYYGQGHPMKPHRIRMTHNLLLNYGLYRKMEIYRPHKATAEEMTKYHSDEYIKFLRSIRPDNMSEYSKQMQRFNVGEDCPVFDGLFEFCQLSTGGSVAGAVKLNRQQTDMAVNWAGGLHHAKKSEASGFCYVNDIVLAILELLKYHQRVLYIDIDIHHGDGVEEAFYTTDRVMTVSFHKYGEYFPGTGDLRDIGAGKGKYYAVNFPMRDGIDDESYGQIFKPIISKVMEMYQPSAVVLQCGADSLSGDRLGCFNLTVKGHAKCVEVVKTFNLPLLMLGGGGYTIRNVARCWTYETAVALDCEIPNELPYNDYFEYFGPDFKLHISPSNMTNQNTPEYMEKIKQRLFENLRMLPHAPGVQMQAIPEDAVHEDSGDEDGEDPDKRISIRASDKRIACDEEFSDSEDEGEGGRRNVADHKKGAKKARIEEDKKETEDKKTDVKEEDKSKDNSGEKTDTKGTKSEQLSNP
Sequence of Matrix metalloproteinase-9 (P14780 whole entry): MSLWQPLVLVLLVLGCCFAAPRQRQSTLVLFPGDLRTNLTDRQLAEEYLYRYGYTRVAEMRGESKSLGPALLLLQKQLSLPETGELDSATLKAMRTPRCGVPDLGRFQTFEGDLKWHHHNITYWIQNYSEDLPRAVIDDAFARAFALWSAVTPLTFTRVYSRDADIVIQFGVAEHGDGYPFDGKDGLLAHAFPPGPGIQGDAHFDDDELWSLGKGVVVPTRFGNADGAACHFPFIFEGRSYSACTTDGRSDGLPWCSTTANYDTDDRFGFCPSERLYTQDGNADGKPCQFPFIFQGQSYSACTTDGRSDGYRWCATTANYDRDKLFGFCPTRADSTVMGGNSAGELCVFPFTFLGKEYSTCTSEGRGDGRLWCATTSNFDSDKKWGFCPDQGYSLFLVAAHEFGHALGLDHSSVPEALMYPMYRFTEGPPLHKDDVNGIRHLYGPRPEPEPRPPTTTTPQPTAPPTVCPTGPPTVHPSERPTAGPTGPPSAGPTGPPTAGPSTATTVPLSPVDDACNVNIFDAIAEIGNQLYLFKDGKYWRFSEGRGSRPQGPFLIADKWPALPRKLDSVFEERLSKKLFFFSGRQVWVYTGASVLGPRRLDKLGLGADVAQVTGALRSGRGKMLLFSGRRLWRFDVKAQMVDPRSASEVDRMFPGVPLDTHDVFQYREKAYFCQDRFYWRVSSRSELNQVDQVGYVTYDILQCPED

Compound	inhibition [1]	inhibition (Trypsin (Homo sapiens))	inhibition [2]	inhibition [3]	Activity (Homo sapiens)	inhibition [4]	inhibition [5]	IC50 [6] [µM]	IC50 [7] [µM]	IC50 [8] [µM]	IC50 [9] [µM]
CC(=O)N(O)CCCCCNC(=O)CCC(=O)N(O)CCCCCNC(=O)CCC(=O)N(O)CCCCCN	Active	inactive	inactive	inactive	Active	Active	–	–	–	–	–
C[C@H](CS)C(=O)N1CCC[C@H]1C(=O)O	Active	inactive	inactive	inactive	–	< 10%	–	–	–	–	–
O=C(CCCCCCC(=O)Nc1ccccc1)NO	< 25%	inactive	inactive	–	–	< 25%	Active	–	–	–	–
CC(/C=C/C(=O)NO)=C\[C@@H](C)C(=O)c1ccc(N(C)C)cc1	–	–	–	Active	–	–	–	–	–	–	–
O=C(/C=C/c1ccc(Cl)cc1Cl)NO	< 25%	inactive	inactive	Active	–	< 25%	–	–	–	–	–
COc1ccc(S(=O)(=O)N(Cc2cccnc2)[C@@H](C(=O)NO)C(C)C)cc1 [CGS-27023A]	95%	inactive	inactive	inactive	–	95%	Active	0.008	–	–	–
O=C(O)[C@H](Cc1ccccc1)NS(=O)(=O)c1ccc(-c2ccccc2)cc1	Active	inactive	inactive	inactive	–	Active	inactive	–	0.31	0.24	–
CC(c1cc2ccccc2s1)N(O)C(N)=O (centres undefined)	Active	inactive	inactive	inactive	–	Active	–	–	–	–	–
Cc1nc(C(=O)NCc2ccc(F)cc2)c(O)c(=O)[nH]1	Active	inactive	inactive	inactive	–	50%	–	–	–	–	–
O=C(NCc1ccc(-c2ccccc2)cc1)c1cccc(=O)n1O	100%	inactive	inactive	inactive	–	80%	Active	–	–	–	0.018
CC(=O)Nc1nnc(S(N)(=O)=O)s1	Active	inactive	inactive	inactive	–	Active	–	–	–	–	–

Source: ChEMBL document CHEMBL2434956, “Investigating the selectivity of metalloenzyme inhibitors” (J Med Chem, 2013)
